# Source: PubChem
# Runt-SMMHC FRET: blocks binding of human RUNX1 Runt domain to CBFb-SMMHC | Q01196+Q13951 | Cerulean-Runt/Venus-CBFb-SMMHC FRET ratio 530/480, 1 h | inhibition, % at 20 µM | hit rate 0.74% among 220,000;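 active = mean inhibition across duplicate retests at 20 µM reaching about 50%, limit read from the data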;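 note: 0% = DMSO wells and 100% = wells with excess untagged CBFb-SMMHC; inhibitors lower the FRET ratio by blocking Runt binding to CBFb-SMMHC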
# Target sequence (Q01196 whole entry, looked up, the tested form may be a part): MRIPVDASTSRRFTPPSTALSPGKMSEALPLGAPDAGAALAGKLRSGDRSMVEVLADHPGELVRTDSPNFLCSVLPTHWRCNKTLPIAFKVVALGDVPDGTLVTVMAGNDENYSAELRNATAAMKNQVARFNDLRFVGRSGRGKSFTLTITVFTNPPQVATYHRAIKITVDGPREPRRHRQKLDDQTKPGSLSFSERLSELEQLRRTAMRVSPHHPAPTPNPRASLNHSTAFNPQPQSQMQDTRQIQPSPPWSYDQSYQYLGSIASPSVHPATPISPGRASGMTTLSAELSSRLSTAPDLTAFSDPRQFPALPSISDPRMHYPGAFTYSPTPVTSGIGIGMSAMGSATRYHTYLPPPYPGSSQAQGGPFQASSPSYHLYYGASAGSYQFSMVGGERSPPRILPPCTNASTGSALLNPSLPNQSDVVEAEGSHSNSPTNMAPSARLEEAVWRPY
# Target sequence (Q13951 whole entry, looked up, the tested form may be a part): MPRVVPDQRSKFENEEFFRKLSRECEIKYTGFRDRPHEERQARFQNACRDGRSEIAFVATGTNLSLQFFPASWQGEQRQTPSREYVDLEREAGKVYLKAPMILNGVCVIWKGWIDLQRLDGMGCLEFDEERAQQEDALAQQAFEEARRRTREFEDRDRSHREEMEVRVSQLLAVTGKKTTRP
# Runt-CBFb FRET: Runt domain-CBFb interaction inhibition; Q01196+Q13951; inhibition, % at 20 µM; AID 1496; Cerulean-Runt/Venus-CBFb FRET ratio 530/480, 1 h; hit rate 0.46% among 220,000;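 active = inhibition over about 50% at 20 µM in the single-dose screen, limit read from the data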;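 note: 0% = DMSO wells and 100% = excess unlabeled CBFb competitor control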
#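 Buffer or medium: Tris pH 7.5 buffer with BSA. Assay system: Cerulean-labeled Runt domain protein. Amount: each fluorescent fusion protein 100 nM. Read-out basis: loss of energy transfer signal. Incubation: 1 h compound exposure, room temperature. Probe or stimulus: Venus-CBFb binding partner, 100 nM. Detection: FRET, excitation 422 nm, emission at 530 and 480 nm.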
# Calpain2 inh: calpain II (pig) inhibition. purified calpain II, fluorogenic peptide substrate, 30 min. inhibition, % at 16 µM. hit rate 0.37% among 220,000. AID 1236;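 active = inhibition above about 50%, limit read from the data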
# FAS-TE inh: inhibitors of human fatty acid synthase thioesterase domain; AID 602261; recombinant FAS-TE, OMFH fluorogenic substrate, fluorescence endpoint; inhibition, % at 15 µM; P49327; hit rate 0.67% among 360,000;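 active = compounds whose normalised, plate-corrected inhibition of enzyme fluorescence in the single-dose primary screen is 50% or more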;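 note: 0% = DMSO with enzyme and 100% = substrate without enzyme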
# RanGTP-Imp inh: disruptors of Ran-importin-beta complex formation – biochemical, FRET, CFP-Ran, YFP-importin-beta, homogeneous, primary screen; cell-free CFP-Ran/YFP-importin-beta FRET ratio; inhibition, % (test concentration not listed); hit rate 1.1% among 300,000;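 active = more than half of the replicate wells show a fall in the fluorescence ratio signal beyond about 16%, limit read from the data, passing the limit was not always enough; inconclusive = exactly half of the replicate wells pass the set limit; inactive = fewer than half of replicates pass the limit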;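 note: 0% = DMSO wells and 100% = Ran loaded with GDP instead of GTP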
# YIC FRET counter: counter-screen: alters YIC FRET probe signal | shares compounds with RanGTP-Imp inh | Purified YIC probe, intramolecular FRET ratio YFP/CFP | IC50, µM | hit rate 40% among 1,000;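 active = fitted half-maximal inhibitory concentration no more than tenfold above the top dose tested; inconclusive = flat fit with 30 to 70% activity, or poor fit; inactive = half-maximal concentration beyond tenfold above the top dose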
# Active calls of the source: *; i = inactive; u = inconclusive; x = no result given. Rows were chosen to be rich in hits. Some 2.1% of all compounds tested hit in one or more screens of this group.
SMILES,Runt-SMMHC FRET,Runt-CBFb FRET,Calpain2 inh,FAS-TE inh,RanGTP-Imp inh,YIC FRET counter
O=[N+]([O-])c1cc(-c2nnc(N3CCOCC3)c3ccccc23)ccc1N1CCOCC1,0,-3,14,-10,-4,x
CC1CCN(S(=O)(=O)c2ccc(NC(=O)CCNC(=O)c3ccc(Cl)cc3)cc2)CC1,x,x,x,1,x,x
Cc1cc(NC(=O)c2c(F)c(F)c(F)c(F)c2F)no1,-2,-2,-18,1,23*,>50
COc1cccc(C(=O)N(C)Cc2c(C)nn(C3CCS(=O)(=O)C3)c2C)c1 (stereo unspecified),x,x,x,-4,x,x
CCc1ccc(CNc2ccc3c(c2)ncn3C(C)(C)C)cc1,x,x,x,-2,18*,>50
C=CCn1c(=N)c(C(=O)OCC)cc2c(=O)n3cc(C)ccc3nc21,38,12,x,x,x,x
COc1cc2cc(C(N)=O)c(N)nc2cc1OC,79*,101*,i,-6,49*,10*
Cc1ccc(CNC(=O)c2cccnc2)cc1,x,x,x,-2,21*,>50
O=c1[nH]c(SCc2ccc(F)cc2)nc2c1cnn2-c1ccc(F)cc1,-1,0,x,0,2,x
CCOC(=O)C1CCCN(c2c(NCCc3ccccc3)c(=O)c2=O)C1 (stereo unspecified),1,0,-3,-2,0,x
O=C(O)COc1ccc(F)cc1Br,0,1,0,-4,25*,>50
CCN1C(=O)C2(C(C#N)=C(N)Oc3n[nH]c(C(C)C)c32)c2ccccc21 (stereo unspecified),-12,1,-39,-8,26*,>50
Cc1nc(N2CCN(S(=O)(=O)c3ccccc3)CC2)c2c3c(sc2n1)CC(C)CC3 (stereo unspecified),0,0,-7,32,x,x
c1ccc(CSc2nnc(Cc3ccccc3)o2)cc1,-2,1,-2,5,0,x
Cc1ccc(-c2csc(NC(=O)COc3ccc(N(C)S(=O)(=O)c4ccc(C)cc4)cc3)n2)cc1,-1,3,-43,27,4,x
NS(=O)(=O)c1cccc(NC(=O)CCSc2ccc(Cl)cc2)c1,-22,9,1,2,19*,>50
Cc1sc2ncnc(NCc3cccnc3)c2c1C,37,15,26,-12,37*,>50
COc1ccc(OC)c(C(=O)COC(=O)c2cccnc2SC)c1,x,x,x,19,x,x
Nc1c(C(=O)Nc2ccccc2)c2nc3ccccc3nc2n1CCCN1CCOCC1,11,10,-59,30,28*,30*
COc1ccc(Nc2c(-c3ccc(OC)cc3)nc3cnccn23)cc1,0,3,-1,1,2,x
CCCCCCCCN1C(=O)[C@H](CC(=O)NCCCOC)C[C@@]2(C(=O)OCC)CCCC=C12,x,x,x,-6,x,x
Cc1ccc(CCNC(=O)C2CCN(S(=O)(=O)c3ccc4c(c3)NC(=O)CO4)CC2)cc1,x,x,x,-1,-2,x
COC(=O)c1ccc(COc2cc(C)ccc2C)o1,x,x,x,7,4,x
CCOCCCNC(=O)c1cc(-c2ccc(Br)s2)nc2ccccc12,x,x,x,-3,19*,28*
CC1Cc2ccccc2N1CC(=O)NCc1ccc2c(c1)OCO2 (stereo unspecified),-1,-1,5,-4,0,x
SMILES,Runt-SMMHC FRET,Runt-CBFb FRET,Calpain2 inh,FAS-TE inh,RanGTP-Imp inh,YIC FRET counter
O=C(COC(=O)c1ccc(Cl)c(S(=O)(=O)N2CCCCCC2)c1)NCc1ccccc1,x,x,x,20,x,x
O=[N+]([O-])c1cc(-c2nnc(Nc3ccc(O)cc3)c3ccccc23)ccc1N1CCOCC1,4,3,-63,16,4,x
O=C(O)c1ccc(S(=O)(=O)N2CCCCCC2)cc1,-1,3,-12,-11,2,x
COc1cccc(NC(=O)Nc2ccc3c(c2)N(C)C(=O)CS3)c1,-3,-1,-21,12,20*,>50
Cc1ccc(NC(=O)Cn2c(CCC(=O)O)ccc2-c2cccs2)cc1,26,20,-38,-8,4,x
c1c2c(cc3sc(N4CCOCC4)nc13)OCCO2,0,0,17,-6,23*,>50
O=C(COc1ncnc2ccc(Br)cc12)NCc1ccco1,-4,-1,4,7,1,x
COCCNC(=S)N1CCCN(c2nc3cc(C)ccc3cc2C#N)CC1,x,x,x,0,18*,31*
CC(=O)c1cc2c(cc1NC(=O)c1ccc(Cl)cc1)OCCO2,x,x,x,-3,3,x
O=C(O)c1ccccc1P(=O)(c1ccccc1)c1ccccc1,-1,1,-15,-4,16*,>50
c1ccc(-c2cn3nc(-c4ccccc4)c(-c4ccccc4)nc3n2)cc1,-2,x,-234,1,-9,x
COc1ccc(C2C(C#N)=C(N)Oc3cc4c(cc32)OCO4)cc1 (stereo unspecified),10,13,-9,26,25*,>50
CC1=Nc2ccccc2/C1=C\c1sc(Nc2ccc(C)cc2)nc1O,-9,-14,-55,13,21*,>50
COc1ccc(NC(=O)/C(C#N)=C\c2ccc(N3CCOCC3)o2)cc1,-90,-17,14,-119,18*,47*
C[C@H]1CN([C@@H](C)CO)C(=O)c2cccc(NC(=O)c3ccc(-c4nccs4)cc3)c2O[C@H]1CN(C)C(=O)Nc1ccccc1,x,x,x,x,x,>50
CC(=O)N1CCC(N(CCN2CCOCC2)C(=O)Nc2ccc(Cl)c(Cl)c2)CC1,x,x,x,-4,19*,>50
Cc1nc2ccccc2n1CC(=O)N1CC(=O)Nc2ccccc21,0,3,10,-9,18*,>50
COc1ccc(-c2c(C)c3ccc(O)cc3oc2=O)cc1OC,x,x,x,-11,20*,34*
COc1cc(C(=O)N(C)CC2CCN(CCc3cccc(C(F)(F)F)c3)CC2)ccc1C,x,x,x,-3,5,x
CN1C(=O)c2ccc(C(=O)NCc3ccco3)cc2C1=O,x,x,x,-4,2,x
Cc1cc(Nc2ccccc2)nc2cc(O)ccc12,64*,43,-14,0,18*,49*
O=C(O)C1C2CCC(C2)C1C(=O)NCCc1ccc(F)cc1 (stereo unspecified),x,x,x,-5,21*,>50
Oc1cccc(/C=N/Nc2cc(N3CCCC3)nc(N3CCCC3)n2)c1,5,2,-44,2,21*,>50
Cc1ccccc1-n1c(=O)cc(N2CCC3(CC2)OCCO3)[nH]c1=O,1,-1,-10,-11,33*,>50
CCC(C)c1ccc(-c2cc(C(=O)OCC(=O)Nc3cc(C)on3)c3ccccc3n2)cc1 (stereo unspecified),2,-1,-58,6,2,x
OCCNc1c2ccccc2nc2c(F)c(F)c(F)c(F)c12,x,47,-170,-4,20*,6.5*
Cc1ccccc1[C@H](NC1c2ccccc2C=Cc2ccccc21)P(=O)(c1ccccc1)c1ccccc1,x,x,x,32,x,x
Nc1nc(CSc2nc3ccccc3s2)nc(N2CCCCC2)n1,1,-1,-20,9,36*,>50
